High-throughput results deposited in PubChem BioAssay by several laboratories.
Runt-CBFb FRET: inhibitors of RUNX1 Runt–CBFb binding, primary screen, biochemical, FRET, Cerulean-Runt, Venus-CBFb, uHTS. AID 1496, 2009. inhibition, % at 20 µM. 0.46% of 220,000 active. Runt-related transcription factor 1 (Homo sapiens) + Core-binding factor subunit beta …. Cerulean-Runt/Venus-CBFb FRET ratio 530/480, 1 h;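 active means inhibition over about 50% at 20 µM in the single-dose screen, limit read from the data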;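 further: 0% = DMSO wells and 100% = excess unlabeled CBFb competitor control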
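Measured by: fluorescence energy transfer, 422 nm excitation, 530/480 nm emission; Assay system: Cerulean-Runt domain; Medium: Tris pH 7.5 buffer with BSA; Measure: loss of energy transfer signal; Controls: 5 µM unlabeled CBFb as full-inhibition high control; Incubation: protein complex preformed 1 h, compound exposure 1 h, room temperature, dark.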
RanGTP-Imp inh: inhibitors of RanGTP-importin-beta interaction, primary screen, biochemical, FRET, CFP-Ran, YFP-importin-beta, homogeneous; cell-free CFP-Ran/YFP-importin-beta FRET ratio; 1.1% of 300,000 active; inhibition, % (test concentration not listed);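 active means more than half of the replicate wells show a fall in the fluorescence ratio signal beyond about 16%, limit read from the data, passing the limit was not always enough; inconclusive means exactly half of the replicate wells pass the set limit; inactive means fewer than half of replicates pass the limit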;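 further: 0% = DMSO wells and 100% = Ran loaded with GDP instead of GTP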
EBV gp42 inh: Epstein-Barr virus gp42 inhibitors, primary screen, biochemical, uHTS, fluorescence polarization. inhibition, % (tested at 21.74 µM). Glycoprotein 42 (Epstein-Barr virus (strain AG876)), Q1HVG2. 0.42% of 220,000 active. Fluorescence polarization binding assay, mP read-out. AID 1085, 2008
MEX-5 binding: MEX-5 zinc finger RNA-binding disruptors – biochemical, C. elegans, fluorescence polarization, MLPCN library, primary screen; Zinc finger protein mex-5 (Caenorhabditis elegans), Q9XUB2; MEX-5/FITC-TCR2 RNA binding; stronger effect = lower value; activity score (negative = inhibition of binding), % at 10 µM; 0.38% of 300,000 active;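 active means inhibition past about -25% in most replicates, and total fluorescence under double the plate's negative control median, limit read from the data; inconclusive means replicates evenly split on the limit, or fluorescence at least double controls; inactive means too little inhibition in most replicates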;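 further: 0% = DMSO and -100% = 5 µM competing unlabeled TCR2 RNA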
Target sequence (Q9XUB2 whole entry, looked up): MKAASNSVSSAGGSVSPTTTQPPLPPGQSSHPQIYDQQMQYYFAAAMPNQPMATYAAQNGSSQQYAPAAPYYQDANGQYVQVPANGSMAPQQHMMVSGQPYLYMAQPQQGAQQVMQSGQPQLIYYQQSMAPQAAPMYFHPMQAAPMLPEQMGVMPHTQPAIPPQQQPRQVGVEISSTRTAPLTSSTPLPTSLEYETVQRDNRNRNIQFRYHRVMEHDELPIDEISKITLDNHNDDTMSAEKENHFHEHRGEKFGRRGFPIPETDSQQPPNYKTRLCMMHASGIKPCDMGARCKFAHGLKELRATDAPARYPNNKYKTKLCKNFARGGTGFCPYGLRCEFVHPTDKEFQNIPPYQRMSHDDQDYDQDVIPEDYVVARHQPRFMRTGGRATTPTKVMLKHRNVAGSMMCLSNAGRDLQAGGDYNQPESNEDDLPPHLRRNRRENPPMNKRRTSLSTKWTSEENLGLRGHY
PKD1 kinase inh: inhibitors of human PKD1 kinase, biochemical, fluorescence polarization. 0.056% of 200,000 active. inhibition, % (concentration not given with the values). PKD1 kinase fluorescence polarization assay. Serine/threonine-protein kinase D1 (Homo sapiens), Q15139
Runt-SMMHC FRET: inhibitors of RUNX1 Runt–CBFb-SMMHC binding, primary screen, biochemical, FRET, Cerulean-Runt, Venus-CBFb-SMMHC, uHTS | Cerulean-Runt/Venus-CBFb-SMMHC FRET ratio 530/480, 1 h | Runt-related transcription factor 1 (Homo sapiens) + Core-binding factor subunit beta … | inhibition, % at 20 µM | 0.74% of 220,000 active;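 active means mean inhibition across duplicate retests at 20 µM reaching about 50%, limit read from the data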;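 further: 0% = DMSO wells and 100% = wells with excess untagged CBFb-SMMHC; inhibitors lower the FRET ratio by blocking Runt binding to CBFb-SMMHC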
The depositor's hits bear a star; ? = inconclusive; · = not tested or not shown. Hits are enriched below; roughly 2% of the tested compounds scored in any of these assays. Unless noted, no stated cut-off is given here; in the data, active means inhibition above about 50%; inactive means the rest.

SMILES	Runt-CBFb FRET	RanGTP-Imp inh	EBV gp42 inh	MEX-5 binding	PKD1 kinase inh	Runt-SMMHC FRET
C/C(CC(=O)Nc1cc(C)ccn1)=N\NC(=O)c1ccncc1	·	6.4	·	-1.4	·	·
NNc1nc2c(-c3ccc(F)cc3)nnn2c2ccccc12	13.3	21.2*	-20.2	-8.4	1.8	-5.0
CCOC(=O)N1CCN(S(=O)(=O)N2CCCC(C(=O)NCCCN3CCCCC3)C2)CC1 (stereo not drawn)	·	3.3	·	-3.5	·	·
Oc1nc(Nc2cccc(Cl)c2)sc1/C=C1\C=Nc2ccccc21	-26.9	10.8	-41.1	0.0	-3.0	-38.5
CCCN(CCC)Cc1cc(=O)oc2cc3c(cc12)CCC3	-3.0	1.6	-10.0	3.3	·	0.8
COc1ccc2[nH]cc(/C=C/C(=O)c3ccccc3)c2c1	-6.7	25.5*	-3.1	-2.6	·	2.6
O=C(Nc1nc2c(s1)CN(Cc1ccccc1)CC2)c1cccc(S(=O)(=O)N2CCc3ccccc32)c1	-5.7	140.1*	111.1*	-21.7	-4.9	-2.7
Cc1ccc(C(=O)/C=C/c2c[nH]c3ccccc23)cc1	9.5	54.2*	-28.6	-2.8	-13.6	4.6
COC(=O)c1ccc(C2C(C#N)=C(N)Oc3cc(N)ccc32)cc1 (stereo not drawn)	·	-8.8	·	-0.7	·	·
COc1ccc2c(c1)SCC/C2=C\CN1C(=O)CCC1=O	-1.8	3.1	2.0	-2.5	6.5	1.1
Cc1ccc(CN2CCN(Cc3ccc(Oc4ncccn4)cc3)CC2CCO)cc1 (stereo not drawn)	2.4	-3.7	-11.8	-2.1	1.8	0.2
CCCc1cc(NCC2CCCO2)n2c(nc3ccccc32)c1C#N (stereo not drawn)	20.2	52.1*	2.3	-0.3	-6.8	55.1*
CN(c1ccc([N+](=O)[O-])cc1C(N)=O)C1CCCCC1	-4.1	1.2	-17.4	-0.8	-2.0	-1.0
COc1ccc(NC2CCCN(C(=O)Cn3ccc(C)n3)C2)cc1OC (stereo not drawn)	·	5.0	·	-2.7	·	·
COCCN(C(=S)Nc1c(C)cccc1C)C(C)c1cccnc1 (stereo not drawn)	1.5	-0.1	-6.6	1.1	2.5	8.1
COc1cc(N2N=C(c3ccccc3)CC2c2ccccc2)c(C=O)cc1C=O (stereo not drawn)	·	30.9*	·	-4.1	·	·
O=C(O)C1CCN(C(=O)CSc2nc3ccccc3s2)CC1	2.9	-1.5	-5.9	0.9	-7.6	-1.0
N#Cc1c(NC(=O)/C=C/C(=O)O)sc2c1CCN(Cc1ccccc1)C2	·	140.9*	·	-29.4*	·	·
Cc1ccc(NC(=O)/C(C#N)=C(\N)C(Cl)(Cl)Cl)nc1	3.2	5.5	137.4*	?	1.7	-2.9
Cc1ccc(C(=O)ONc2ccc(N=NC(=O)c3ccccc3O)cc2)cc1	0.8	?	92.6*	-0.1	-0.1	-16.5
COC(=O)C1=C(C)N=C2SC(C#N)=C(N)N2C1c1cccc(OC)c1 (stereo not drawn)	-5.7	?	-21.1	-28.1*	-1.6	-30.8
CC(=O)Nc1sc(C)c(C)c1C(=O)OCC(=O)N(CC(C)C)c1c(N)n(Cc2ccccc2)c(=O)[nH]c1=O	·	4.2	·	1.8	·	·
Nc1ccc2c(c1)C/C(=C/c1ccco1)C2=O	-79.1	-6.6	97.8*	-45.2*	2.9	-192.8
CCCOc1c(Br)cc(C2C3=C(CCCC3=O)N(CC)C3=C2C(=O)CCC3)cc1OC	93.7*	95.8*	-22.2	1.2	-7.3	89.6*
Oc1ccc(N=C/C=C/c2cccc(Br)c2)cc1-c1nc2ccccc2s1	23.4	37.8*	-11.8	1.5	-5.5	28.8
Cc1cccn2c(=O)c3cc(C(=O)NCC4CCCO4)n(C)c3nc12 (stereo not drawn)	·	·	·	·	-4.9	·
Cc1ccc(N2CC(NS(=O)(=O)c3cccnc3)CC2=O)cc1C (stereo not drawn)	·	32.5*	·	1.0	·	·
COc1ccccc1N1CCN(CC(O)COc2c(OC)cccc2OC)CC1 (stereo not drawn)	-1.2	23.6*	-2.5	-0.9	-2.4	1.3
Oc1ccc(-c2csc(-c3ccccc3)n2)cc1O	37.0	-4.4	-3.4	-8.2	11.3	52.3*
Cc1ccnc(NC(=O)Nc2ccc3c(c2)OCO3)c1	0.9	2.9	3.3	-0.1	-8.4	2.6
